Measurements as given in BindingDB's records for doi:10.1021/jm048999e (2005).

Target: T1, 5-hydroxytryptamine receptor 1A (Rattus norvegicus, UniProt P19327)
T1 sequence (P19327 whole entry): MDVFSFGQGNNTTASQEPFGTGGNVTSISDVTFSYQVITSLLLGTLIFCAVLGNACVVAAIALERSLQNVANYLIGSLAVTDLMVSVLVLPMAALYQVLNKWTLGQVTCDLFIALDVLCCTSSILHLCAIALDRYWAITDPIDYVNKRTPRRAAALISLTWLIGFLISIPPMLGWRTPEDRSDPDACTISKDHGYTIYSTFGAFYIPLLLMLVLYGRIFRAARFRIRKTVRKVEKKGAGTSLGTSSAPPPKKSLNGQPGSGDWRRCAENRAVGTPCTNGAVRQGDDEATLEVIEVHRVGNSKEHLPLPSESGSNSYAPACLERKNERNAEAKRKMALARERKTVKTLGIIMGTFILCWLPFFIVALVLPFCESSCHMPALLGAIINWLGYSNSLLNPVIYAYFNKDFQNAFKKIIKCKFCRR
Assay: In vitro inhibition of [3H]8-OH-DPAT binding to 5-hydroxytryptamine 1A receptor in rat cerebral cortex membranes
Procedure, shortened: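 Rat cerebral cortex membranes (about 1 mg protein) incubated 15 min at 37 °C with 0.6 nM [3H]-8-OH-DPAT in 50 mM Tris-HCl, pH 7.4, containing 10 nM clonidine and 30 nM prazosin. Nonspecific binding with 10 µM 5-HT. Compounds screened at 10^-6 M; curves run if displacement exceeded 55%. Filtration, scintillation counting, triplicates, 2-4 experiments; Ki by Cheng-Prusoff.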

- Ki: 10.4 nM
SMILES: O=c1n(CN2CCN(c3cccc4ccccc34)CC2)c(O)c2n1CCC2 [2-(4-Naphthalen-1-yl-piperazin-1-ylmethyl)-tetrahydro-pyrrolo[1,2-c]imidazole-1,3-dione]
